The target in experiment [1] is 3',5'-cyclic-AMP phosphodiesterase 4B (Homo sapiens, UniProt Q07343). Description: Inhibition of human recombinant PDE4B2 assessed at 10 uM after 60 mins by IMAP fluorescence polarization assay. (Polarisation of emitted light reports the rotation of a fluorescent probe.)
For experiment [2], the target named is cGMP-inhibited 3',5'-cyclic phosphodiesterase 3A (Homo sapiens) (UniProt Q14432). Description: Inhibition of human recombinant PDE3A assessed as inhibition of hydrolysis of [3H]cAMP at 10 uM after 20 mins by scintillation proximity assay. A digest of the protocol:
(§1)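 Scintillation proximity assay with human recombinant enzyme: PDE7A1 0.02 U, PDE3A 0.02 U, PDE7B 0.5 U, PDE8A 0.5 U. Enzyme incubated with 5 nCi [3H]cAMP and inhibitor in kit buffer for 20 min at 30 °C. SPA beads added and shaken 1 h at room temperature, settled 30 min, radioactivity counted.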
For orientation: In a scintillation proximity assay essentially only radioactivity close to the scintillant gives light.

In experiment [3] the target is 3',5'-cyclic-AMP phosphodiesterase 4D (Homo sapiens, UniProt Q08499). As to the kind of experiment: Inhibition of human recombinant PDE4D3 assessed at 10 uM after 60 mins by IMAP fluorescence polarization assay.
Experiment [4] addresses T1, High affinity 3',5'-cyclic-AMP phosphodiesterase 7A (Homo sapiens, UniProt Q13946). Description: Inhibition of human recombinant PDE7A1 assessed as inhibition of hydrolysis of [3H]cAMP at 10 uM after 20 mins by scintillation proximity assay. The method in brief:
as §1

Experiment [5] has as its target T1, High affinity 3',5'-cyclic-AMP phosphodiesterase 7A. Description: Inhibition of human recombinant PDE7A1 assessed as inhibition of hydrolysis of [3H]cAMP after 20 mins by scintillation proximity assay. The method in brief:
as §1

The test system of the next experiment is Astrocyte. As to the kind of experiment: Inhibition of LPS-induced NO production in rat astrocytes treated for 1 hr at 10 uM before LPS challenge measured after 24 hrs by Griess assay. Format: functional, cell-based. The method in brief: (§2)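 After 2 days, cells were pretreated with compound (10 μM), then LPS (10 μg/mL) was added for 24 h. Nitrite in the supernatant was measured by Griess reagent (15 min, room temperature, absorbance 492/540 nm). Mean ± SD of three experiments.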

In the next experiment the test system is SH-SY5Y. As to the kind of experiment: Cytoprotective activity against 6-OHDA-induced death of human SH-SY5Y cells pretreated for 1 hr at 10 uM measured 16 hrs post 6-OHDA challenge by MTT assay. Format: functional, cell-based. The method in brief: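 Human neuroblastoma SH-SY5Y grown in F12/EMEM with 2 mM glutamine, 1% nonessential amino acids and 15% FBS at 37 °C, 5% CO2. Semiconfluent cells pretreated 1 h with compound, then 6-OHDA (35 μM) added for 16 h. Viability by MTT (0.5 mg/mL, 4 h), SDS/HCl solubilisation, absorbance 595 nm. Mean ± SD of three experiments.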
(Formazan colour is commonly taken as a measure of viable cells.)

For another experiment, the system named is Microglia. As to the kind of experiment: Inhibition of LPS-induced NO production in rat microglia treated for 1 hr at 10 uM before LPS challenge measured after 24 hrs by Griess assay. It counts as functional. The method in brief: as §2
Experiment [6] deals with T2, 3',5'-cyclic-AMP phosphodiesterase 7B (Homo sapiens, UniProt Q9NP56). Description: Inhibition of human recombinant PDE7B assessed as inhibition of hydrolysis of [3H]cAMP after 20 mins by scintillation proximity assay. The method in brief:
as §1

Experiment [7] concerns the target T2, 3',5'-cyclic-AMP phosphodiesterase 7B. Description: Inhibition of human recombinant PDE7B assessed as inhibition of hydrolysis of [3H]cAMP at 10 uM after 20 mins by scintillation proximity assay. A digest of the protocol:
as §1

pIC50: −log10 of the molar value. The source made the active and inactive calls. The rule behind the calls is not given here.

Among the data in ChEMBL document CHEMBL3352280, “Modulation of cAMP-specific PDE without emetogenic activity: new sulfide-like PDE7 inhibitors” (J Med Chem, 2014) are inhibition, IC50 and Activity values, retold here.

T2 sequence (Q9NP56 whole entry): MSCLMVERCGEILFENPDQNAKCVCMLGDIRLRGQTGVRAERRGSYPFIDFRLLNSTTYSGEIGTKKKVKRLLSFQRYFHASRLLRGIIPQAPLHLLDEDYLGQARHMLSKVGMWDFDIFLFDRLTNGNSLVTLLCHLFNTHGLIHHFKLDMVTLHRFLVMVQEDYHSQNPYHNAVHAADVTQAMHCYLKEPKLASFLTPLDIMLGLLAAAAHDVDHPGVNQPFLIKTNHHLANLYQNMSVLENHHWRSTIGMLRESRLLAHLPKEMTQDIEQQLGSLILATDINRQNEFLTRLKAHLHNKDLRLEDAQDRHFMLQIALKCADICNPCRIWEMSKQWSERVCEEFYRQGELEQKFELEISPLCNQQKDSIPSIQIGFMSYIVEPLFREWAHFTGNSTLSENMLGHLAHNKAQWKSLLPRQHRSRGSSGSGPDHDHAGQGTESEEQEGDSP
3',5'-cyclic-AMP phosphodiesterase 4B, sequence (Q07343 whole entry): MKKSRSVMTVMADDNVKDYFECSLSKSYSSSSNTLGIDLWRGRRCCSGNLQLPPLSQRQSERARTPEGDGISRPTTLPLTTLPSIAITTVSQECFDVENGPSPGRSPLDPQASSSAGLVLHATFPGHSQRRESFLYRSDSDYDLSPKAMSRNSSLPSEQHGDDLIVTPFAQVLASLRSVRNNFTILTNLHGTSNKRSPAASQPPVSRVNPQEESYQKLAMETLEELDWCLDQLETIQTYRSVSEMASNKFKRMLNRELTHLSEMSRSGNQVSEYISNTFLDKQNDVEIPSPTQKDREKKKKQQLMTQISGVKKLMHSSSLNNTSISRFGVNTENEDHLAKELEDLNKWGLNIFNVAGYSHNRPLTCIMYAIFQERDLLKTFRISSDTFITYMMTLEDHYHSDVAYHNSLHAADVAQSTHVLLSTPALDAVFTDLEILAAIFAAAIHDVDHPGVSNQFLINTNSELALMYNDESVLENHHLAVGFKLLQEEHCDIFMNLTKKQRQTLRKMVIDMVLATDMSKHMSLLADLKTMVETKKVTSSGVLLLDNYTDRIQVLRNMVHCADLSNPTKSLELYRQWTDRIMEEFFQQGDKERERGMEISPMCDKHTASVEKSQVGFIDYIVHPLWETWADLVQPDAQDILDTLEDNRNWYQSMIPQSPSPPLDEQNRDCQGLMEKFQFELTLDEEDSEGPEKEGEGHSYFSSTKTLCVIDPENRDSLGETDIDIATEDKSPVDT
3',5'-cyclic-AMP phosphodiesterase 4D, sequence (Q08499 whole entry): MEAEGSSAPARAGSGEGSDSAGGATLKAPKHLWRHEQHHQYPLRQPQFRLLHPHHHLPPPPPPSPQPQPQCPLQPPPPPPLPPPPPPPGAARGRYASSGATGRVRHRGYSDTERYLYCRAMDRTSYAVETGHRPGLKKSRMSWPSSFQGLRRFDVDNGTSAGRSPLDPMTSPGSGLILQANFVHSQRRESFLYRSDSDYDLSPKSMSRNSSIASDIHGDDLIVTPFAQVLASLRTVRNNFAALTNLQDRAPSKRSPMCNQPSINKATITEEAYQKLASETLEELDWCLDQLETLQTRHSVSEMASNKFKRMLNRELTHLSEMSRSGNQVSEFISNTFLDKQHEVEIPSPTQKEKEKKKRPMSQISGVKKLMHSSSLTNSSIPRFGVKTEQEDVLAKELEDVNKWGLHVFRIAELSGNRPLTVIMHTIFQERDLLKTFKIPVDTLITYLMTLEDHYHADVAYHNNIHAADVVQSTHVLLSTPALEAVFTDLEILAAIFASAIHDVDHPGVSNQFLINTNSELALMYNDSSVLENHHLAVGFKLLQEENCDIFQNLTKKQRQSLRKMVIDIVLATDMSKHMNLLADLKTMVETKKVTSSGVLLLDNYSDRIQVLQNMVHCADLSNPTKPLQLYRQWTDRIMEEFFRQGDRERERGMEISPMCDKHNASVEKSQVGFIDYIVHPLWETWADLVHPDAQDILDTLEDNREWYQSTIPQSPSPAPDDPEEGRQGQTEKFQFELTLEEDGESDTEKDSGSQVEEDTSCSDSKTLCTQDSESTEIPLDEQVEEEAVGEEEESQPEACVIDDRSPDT
cGMP-inhibited 3',5'-cyclic phosphodiesterase 3A (Homo sapiens), sequence (Q14432 whole entry): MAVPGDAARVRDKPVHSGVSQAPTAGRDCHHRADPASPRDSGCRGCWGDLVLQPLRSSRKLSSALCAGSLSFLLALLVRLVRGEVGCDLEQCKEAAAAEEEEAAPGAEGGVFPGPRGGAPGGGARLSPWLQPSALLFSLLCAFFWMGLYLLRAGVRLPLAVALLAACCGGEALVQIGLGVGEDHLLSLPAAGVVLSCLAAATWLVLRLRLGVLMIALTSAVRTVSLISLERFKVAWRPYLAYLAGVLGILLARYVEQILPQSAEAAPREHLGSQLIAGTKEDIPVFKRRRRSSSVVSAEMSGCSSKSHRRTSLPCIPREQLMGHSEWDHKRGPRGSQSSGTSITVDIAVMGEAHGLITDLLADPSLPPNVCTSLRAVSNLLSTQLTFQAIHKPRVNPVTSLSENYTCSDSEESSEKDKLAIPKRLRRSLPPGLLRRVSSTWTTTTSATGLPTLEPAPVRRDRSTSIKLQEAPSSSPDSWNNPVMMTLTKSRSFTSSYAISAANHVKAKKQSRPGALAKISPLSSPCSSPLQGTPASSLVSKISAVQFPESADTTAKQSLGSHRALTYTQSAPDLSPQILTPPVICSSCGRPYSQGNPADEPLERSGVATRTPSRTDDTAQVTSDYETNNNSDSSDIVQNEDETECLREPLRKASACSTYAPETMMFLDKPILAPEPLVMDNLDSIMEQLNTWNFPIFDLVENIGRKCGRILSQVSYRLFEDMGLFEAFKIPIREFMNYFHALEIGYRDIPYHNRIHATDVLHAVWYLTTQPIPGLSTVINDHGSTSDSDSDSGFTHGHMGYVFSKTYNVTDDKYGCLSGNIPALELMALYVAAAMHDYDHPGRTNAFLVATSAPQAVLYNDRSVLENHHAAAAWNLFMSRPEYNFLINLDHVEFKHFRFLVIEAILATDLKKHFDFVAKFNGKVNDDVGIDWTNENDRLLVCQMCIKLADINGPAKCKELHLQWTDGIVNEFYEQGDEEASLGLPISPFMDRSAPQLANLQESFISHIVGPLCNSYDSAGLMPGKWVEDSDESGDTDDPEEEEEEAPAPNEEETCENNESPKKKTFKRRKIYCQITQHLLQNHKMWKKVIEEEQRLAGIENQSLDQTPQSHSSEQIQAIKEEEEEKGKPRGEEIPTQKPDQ
T1 sequence (Q13946 whole entry): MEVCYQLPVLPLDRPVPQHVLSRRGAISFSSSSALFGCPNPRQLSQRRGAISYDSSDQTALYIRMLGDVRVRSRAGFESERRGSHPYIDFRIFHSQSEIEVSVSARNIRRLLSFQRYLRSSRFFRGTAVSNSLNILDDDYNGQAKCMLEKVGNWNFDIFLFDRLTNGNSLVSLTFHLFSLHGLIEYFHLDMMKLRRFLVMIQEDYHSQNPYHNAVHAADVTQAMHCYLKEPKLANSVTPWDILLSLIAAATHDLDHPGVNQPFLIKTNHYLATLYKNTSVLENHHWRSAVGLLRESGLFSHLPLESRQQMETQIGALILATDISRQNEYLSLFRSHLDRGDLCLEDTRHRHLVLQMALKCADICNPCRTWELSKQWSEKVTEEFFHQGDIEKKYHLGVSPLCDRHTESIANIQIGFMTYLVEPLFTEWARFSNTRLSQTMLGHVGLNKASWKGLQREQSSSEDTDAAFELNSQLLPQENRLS

As a reminder, the inhibition is the drop in the measured response relative to a control, in per cent. The term pIC50 denotes the negative decadic logarithm of the IC50, by convention in mol/L. Turning to `CC(=O)Nc1ccccc1Sc1cc(Cl)ccc1[N+](=O)[O-]`, the inhibition in experiment [1] worked out at 11%; in experiment [2], 10%; in experiment [3] it was 10%; in experiment [4] it was 58%. In [5], the pIC50 is 5.68.
Consider `O=[N+]([O-])c1cc(Cl)ccc1Sc1ccccc1Br`, for which the inhibition result in the experiment with Astrocyte and in the experiment on Microglia was “Active” in each case. In addition, the result in the experiment on SH-SY5Y was Active. For the same compound, the inhibition in experiment [1] was found to be 30%; in experiment [2], 60%; in [3], 44%; in experiment [4], 79%; in experiment [7], 92%. The values for the pIC50 in [6] and in experiment [5] were 5.85 and 6.00, respectively.
For `Nc1ccc(Oc2ccc([N+](=O)[O-])cc2Cl)cc1`, the inhibition in experiment [4] is 77%. Further, the pIC50 in [5] is 5.66.
In the case of `O=[N+]([O-])c1ccc(Sc2ccccc2)c(Cl)c1`, the inhibition in experiment [4] came to 74%. Moreover, the pIC50 in experiment [5] was 5.66.
The matching figures for `Nc1cccc(Sc2ccc([N+](=O)[O-])cc2Cl)c1`: 78% and 5.49.
Turning to `Nc1ccc(Sc2ccc([N+](=O)[O-])c(Cl)c2)cc1`, the inhibition entry in the experiment on Astrocyte and in the experiment with Microglia was “Active” throughout. Moreover, the result in the experiment on SH-SY5Y was Active. For the same compound, the inhibition turned out to be 2% in experiment [1]; 22% in experiment [2]; 3% in [3]; 79% in experiment [4]; 42% in experiment [7]. Besides, the pIC50 in experiment [5] was 5.83.
As to `O=[N+]([O-])c1cc(Cl)ccc1Sc1ccccc1`, the inhibition entry in the experiment on Astrocyte and in the experiment on Microglia was “Active” each time. For the same compound, the outcome in the experiment on SH-SY5Y was Active. The inhibition in experiment [1] amounted to 28%; in [2], 46%; in experiment [3], 13%; in experiment [4], 87%; in experiment [7], 74%. Further, the pIC50 in experiment [6] and in experiment [5] was 5.82 in each case.
On to `O=[N+]([O-])c1cc(Cl)ccc1Sc1ccccn1`, for which, in experiment [4], the inhibition was 69%. In addition, the pIC50 in [5] is 5.44.
The matching figures for `Nc1ccccc1Sc1ccc([N+](=O)[O-])cc1Cl`: 60% and 5.06.
For the compound `O=[N+]([O-])c1ccc(Cl)cc1Sc1ccncc1`, the inhibition in [4] came to 80%. Moreover, the pIC50 in [5] is 5.73.
Consider `O=[N+]([O-])c1cc(Cl)c(Cl)cc1Sc1ccccc1Br`, for which the inhibition in experiment [4] came out at 49%. Moreover, the pIC50 in experiment [5] was 5.54.
The matching figures for `Nc1ccccc1Sc1cc(Cl)ccc1[N+](=O)[O-]`: 66% and 5.26.
`O=[N+]([O-])c1ccc(Cl)cc1Sc1ccccc1Br`: the inhibition result with Astrocyte and in the experiment on Microglia was “Active” each time. In addition, the outcome in the experiment with SH-SY5Y was Active. Further, the inhibition in experiment [1] was determined as 6%; in experiment [2], 16%; in experiment [3], 2%; in experiment [4] it was 69%; in [7], 71%. Besides, the pIC50 in experiment [6] was 5.66; in experiment [5] it was 6.00.
Consider `Nc1ccccc1Sc1ccc(Cl)cc1[N+](=O)[O-]`, for which the inhibition in experiment [4] was 69%. In experiment [5], the pIC50 is 5.24.
The matching figures for `O=[N+]([O-])c1cc(Cl)ccc1Sc1cccs1`: 81% and 5.80.
For `O=[N+]([O-])c1ccc(Sc2cccs2)c(Cl)c1`, in that order: 69% and 5.28.
In the case of `O=[N+]([O-])c1ccc(Sc2ccccc2Br)c(Cl)c1`, the inhibition in experiment [4] turned out to be 59%. The pIC50 in experiment [5] is 5.67.
Take `Nc1ccc(Sc2ccc(N)cc2Cl)cc1`: the inhibition in experiment [4] was determined as 46%. The pIC50 in experiment [5] is 5.19.
For the compound `Nc1ccc(Oc2ccc(Cl)cc2[N+](=O)[O-])cc1`, the inhibition in experiment [4] was found to be 70%. Moreover, the pIC50 in experiment [5] is 5.48.
